Data on six compounds can be found in ChEMBL document CHEMBL2163200, “Synthesis, biological evaluation, and structure-activity relationships of novel substituted N-phenyl ureidobenzenesulfonate derivatives blocking cell cycle progression in S-phase and inducing DNA double-strand breaks” (J Med Chem, 2012).

As usually defined, the IC50 is the concentration needed to halve the response being measured. In general, TGI refers to how far tumour growth fell short of that in controls.

Calls of active or inactive are those of the source. No cut-off for these calls is given here.

Series [1] concerns Jurkat. The experiment in a line: Cell cycle arrest in human Jurkat E6-1 cells assessed as accumulation at S phase at 25 uM after 24 hrs by FACS flow cytometry. The format is functional. An outline of the steps: (§1)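 Jurkat E6 cells grown in RPMI 1640 with 10% FBS at 37 °C, 5% CO2. Compounds were serially diluted in medium starting 50% above the M21 IC50. 4.0 × 10^5 cells were exposed for 24 h, then washed and spiked with chicken red blood cells as internal standard. Cells were fixed in ice-cold ethanol, stained with 1 μg/mL DAPI on ice for 1 h, and phase distribution was read by flow cytometry. The control was 0.5% DMSO.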
Background: In flow cytometry, cells or beads pass a laser one at a time.

For series [2], the system named is Jurkat. The experiment in a line: Cell cycle arrest in human Jurkat E6-1 cells assessed as accumulation at G2/M phase at 25 uM after 24 hrs by FACS flow cytometry. The format is functional. The procedure, abridged: as §1
The next series concerns HT-29. Description: Cytotoxicity against human HT-29 cells after 48 hrs by SRB assay. The format is functional, cell-based. The conditions noted are these: HT-29, 48 h. The procedure, abridged:
(§2)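 NCI sulforhodamine B protocol. Cells were grown in high-glucose DMEM with 5% FBS and seeded per well at 4 × 10^3 (HT-29), 3.5 × 10^3 (M21) or 3 × 10^3 (MCF-7), then allowed 24 h to attach. Serial dilutions from 200 μM to 780 nM final were applied in DMSO <0.5% for 48 h. Cells were fixed with cold TCA (10% final) and stained with SRB, with absorbance read at 530–568 nm. Growth inhibition was computed against day-0 plates, giving the 50% inhibitory concentration. At least two experiments in triplicate, CV <10%.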

The subject of series [3] is M21. The experiment in a line: Cytotoxicity against human M21 cells after 48 hrs by SRB assay. The format is functional, cell-based. The conditions noted are these: M21, 48 h. An outline of the steps: as §2
(In general: The SRB assay estimates cell density from bound dye.)

In another series the test system is MCF7. Description: Cytotoxicity against human MCF7 cells after 48 hrs by SRB assay. The format is functional, cell-based. Particulars: MCF7, 48 h. An outline of the steps:
as §2

Series [4] has as its system Jurkat. The experiment in a line: Cell cycle arrest in human Jurkat E6-1 cells assessed as accumulation at G0/G1 phase at 25 uM after 24 hrs by FACS flow cytometry. The format is functional. The procedure, abridged: (§3)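 Jurkat E6 cells cultured in RPMI 1640 with 10% FBS at 37 °C, 5% CO2. Compounds serially diluted in medium, starting 50% above the M21 IC50. 4.0 × 10^5 cells were exposed for 24 h. Cells were washed with PBS, chicken red blood cells added as internal standard, and fixed in ice-cold EtOH. After 1 h on ice in PBS with 1 μg/mL DAPI, phase distribution was read by flow cytometry. DMSO-treated cells served as control.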

The test system of series [5] is Jurkat. The experiment in a line: Cell cycle arrest in human Jurkat E6-1 cells assessed as accumulation at S phase at 31 uM after 24 hrs by FACS flow cytometry. The format is functional. An outline of the steps:
(§4)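 Jurkat E6 T-lymphoblasts in RPMI 1640 with 10% FBS, 37 °C, 5% CO2. […] Chicken red blood cells were added as internal standard. Cells were fixed in ice-cold EtOH and stained with 1 μg/mL DAPI on ice for 1 h before flow cytometry of phase distribution. Vehicle control was 0.5% DMSO.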

The test system of series [6] is Jurkat. The experiment in a line: Cell cycle arrest in human Jurkat E6-1 cells assessed as accumulation at G2/M phase at 31 uM after 24 hrs by FACS flow cytometry. The format is functional. An outline of the steps: as §1
The test system of series [7] is M21. Description: Induction of DNA damage response in human M21 cells assessed as phosphorylation of H2AX into gammaH2AX at IC50 after 24 hrs by DAPI staining-based immunofluorescence assay. The format is functional, cell-based. An outline of the steps:
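M21 cells (1 × 10^5) on fibronectin-coated coverslips, grown 24 h, then exposed to agent for 24 h at 37 °C; 0.5% DMSO control. Fixed with 3.7% formaldehyde and permeabilized with 0.1% saponin/3% BSA. Probed with mouse anti-H2AX pS139 antibody for 2 h at room temperature. Nuclei counterstained with DAPI; nuclear γH2AX foci viewed by epifluorescence microscopy.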

The subject of series [8] is Jurkat. Description: Cell cycle arrest in human Jurkat E6-1 cells assessed as accumulation at G0/G1 phase at 31 uM after 24 hrs by FACS flow cytometry. The format is functional. The procedure, abridged:
as §3

In series [9] the test system is Jurkat. Description: Cell cycle arrest in human Jurkat E6-1 cells assessed as accumulation at S phase at 15 uM after 24 hrs by FACS flow cytometry. The format is functional. An outline of the steps: as §1
Series [10] has as its system Jurkat. Description: Cell cycle arrest in human Jurkat E6-1 cells assessed as accumulation at G2/M phase at 15 uM after 24 hrs by FACS flow cytometry. The format is functional. An outline of the steps:
as §3

The subject of the next series is HT-1080. Description: Antitumor activity against human HT1080 cells xenografted in chicken chorioallantoic membrane assessed as inhibition of tumor growth at 30 ug per egg, iv administered on day 11 measured on day 17 by CAM assay. The format is functional. The procedure, abridged: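 HT-1080 fibrosarcoma cells (3.5 × 105/egg) were applied onto freshly exposed CAM of fertilized chicken eggs. On day 11, drug from a DMSO stock was diluted in Cremophor EL/99% ethanol/PBS (1/1/14 v/v) and 100 μL was injected into a vein under the CAM. Groups of 10–12 eggs were kept to day 17, embryos were euthanized at 4 °C for ≥4 h, and tumor wet weight was recorded.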
Background: Xenograft models place foreign cells or tissue in a host animal.

A short description of series [11]: Toxicity in fertilized chicken embryo assessed as mortality rate at 30 ug per egg, iv administered on day 11 measured on day 17 by CAM assay. The format is organism-based, Gallus gallus. Particulars: in vivo, read-out: Activity. An outline of the steps:
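Fertilized chicken eggs grafted on the CAM with HT-1080 cells (3.5 × 105/egg) received a 100 μL intravenous injection under the CAM on day 11. The drug was diluted in Cremophor EL/99% ethanol/PBS (1/1/14 v/v). Groups held 10–12 eggs and were incubated until day 17, when dead embryos and signs of toxicity were counted per group.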

The test system of series [12] is Jurkat. The experiment in a line: Cell cycle arrest in human Jurkat E6-1 cells assessed as accumulation at G0/G1 phase at 15 uM after 24 hrs by FACS flow cytometry. The format is functional. An outline of the steps: as §3
Series [13] concerns Jurkat. Description: Cell cycle arrest in human Jurkat E6-1 cells assessed as accumulation at S phase at 26 uM after 24 hrs by FACS flow cytometry. The format is functional. An outline of the steps:
as §4

The test system of series [14] is Jurkat. The experiment in a line: Cell cycle arrest in human Jurkat E6-1 cells assessed as accumulation at G2/M phase at 26 uM after 24 hrs by FACS flow cytometry. The format is functional. An outline of the steps: as §1
Series [15] deals with Jurkat. Description: Cell cycle arrest in human Jurkat E6-1 cells assessed as accumulation at G0/G1 phase at 26 uM after 24 hrs by FACS flow cytometry. The format is functional. An outline of the steps: as §3
The test system of series [16] is Jurkat. Description: Cell cycle arrest in human Jurkat E6-1 cells assessed as accumulation at G0/G1 phase at 40 uM after 24 hrs by FACS flow cytometry. The format is functional. The procedure, abridged:
as §3

Series [17] concerns Jurkat. Description: Cell cycle arrest in human Jurkat E6-1 cells assessed as accumulation at S phase at 40 uM after 24 hrs by FACS flow cytometry. The format is functional. The procedure, abridged:
as §4

The test system of series [18] is Jurkat. Description: Cell cycle arrest in human Jurkat E6-1 cells assessed as accumulation at G2/M phase at 40 uM after 24 hrs by FACS flow cytometry. The format is functional. The procedure, abridged:
as §1

Series [19] deals with Jurkat. Description: Cell cycle arrest in human Jurkat E6-1 cells assessed as accumulation at G0/G1 phase at 2.5 uM after 24 hrs by FACS flow cytometry. The format is functional. An outline of the steps: as §3
The subject of series [20] is Jurkat. The experiment in a line: Cell cycle arrest in human Jurkat E6-1 cells assessed as accumulation at S phase at 2.5 uM after 24 hrs by FACS flow cytometry. The format is functional. The procedure, abridged:
as §1

Series [21] has as its system Jurkat. The experiment in a line: Cell cycle arrest in human Jurkat E6-1 cells assessed as accumulation at G2/M phase at 2.5 uM after 24 hrs by FACS flow cytometry. The format is functional. The procedure, abridged: as §1

As for `Cc1ccccc1NS(=O)(=O)c1cccc(NC(=O)NCCCCl)c1`, the results for the Activity in the series on Jurkat [1], in the series with Jurkat [2] and in the series with Jurkat [4] were 38%, 17% and 45%, respectively. For the same compound, the results for the IC50 in the series with HT-29, in the series on M21 [3] and with MCF7 were 42 µM, 60 µM and 52 µM, respectively.
On to `O=C(NCCCCl)Nc1ccc(S(=O)(=O)Oc2ccc(O)cc2)cc1`, for which the Activity in the series on Jurkat [5] is on record as 65%; in the series on Jurkat [6], 12%; in the series on Jurkat [8], 23%. Also, the result in the series with M21 [7] was Active. The IC50 was found to be 50 µM with HT-29, 47 µM in the series with M21 [3] and 51 µM in the series with MCF7.
`CCc1ccccc1OS(=O)(=O)c1ccc(NC(=O)NCCCCl)cc1`: the Activity in the series with Jurkat [9] was determined as 63%; in the series with Jurkat [10], 11%; in the series on Jurkat [12] it was 26%. In addition, the outcome in the series with M21 [7] was Active. Besides, in the series on HT-1080, the tumour growth inhibition (TGI) is on record as 68%. Also, in [11], the mortality at 6 days came out at 0%. Moreover, half-maximal inhibition with M21 [3] (IC50) required 15 µM.
As for `CCCc1ccccc1NS(=O)(=O)c1cccc(NC(=O)NCCCCl)c1`, the Activity is 43% in the series with Jurkat [13], 13% with Jurkat [14] and 44% in the series on Jurkat [15]. For the same compound, the results for the IC50 in the series on HT-29, with M21 [3] and in the series with MCF7 were 15 µM, 23 µM and 18 µM, respectively.
In the case of `CCNC(=O)Nc1cccc(S(=O)(=O)Oc2ccccc2C)c1`, the figures for the Activity in the series on Jurkat [16], with Jurkat [17] and with Jurkat [18] were 25%, 60% and 15%, respectively. In the series on M21 [7], the result was Active. The IC50 with HT-29 came to 44 µM; in the series on M21 [3], 51 µM; with MCF7, 55 µM.
As to `CCNC(=O)Nc1ccc(S(=O)(=O)Oc2ccccc2C)cc1`, the figures for the Activity with Jurkat [19], in the series on Jurkat [20] and in the series with Jurkat [21] were 23%, 61% and 16%, respectively. For the same compound, the result in the series with M21 [7] was Active. Further, the inhibition of tumour growth (TGI) in the series with HT-1080 worked out at 68%. Also, the mortality at 6 days in [11] was determined as 9%. Further, the IC50 in the series with HT-29 came to 12 µM; with M21 [3], 3.1 µM; in the series on MCF7, 4.5 µM.
